Experimental data from different studies.
Compare with care: the assays were run in different laboratories.
Target: Kappa-type opioid receptor (OPRK1, Homo sapiens, UniProt P41145)

Structure (SMILES)	test	conditions	measurement	result
Cc1cc(O)cc(C)c1C[C@H](N)C(=O)N1CCc2ccc(Cc3ccc(N)cc3)cc2C1	ligand displacement, radioligand	cell membranes	Ki	91 nM
CC(CCc1ccc(O)cc1)NCCc1ccc(O)c(O)c1 (stereo not shown)	ligand displacement, radioligand		IC50	5300 nM
CCCO[C@@]12Cc3cc(-c4ccccc4)cnc3[C@@H]3Oc4c(O)ccc5c4[C@@]31CCN(CC1CC1)[C@@H]2C5	cell-free assay		Ki	252 nM
Cc1cc(O)cc(C)c1C[C@H](N)C(=O)N[C@H](C)C(=O)NCC(=O)N[C@@H](Cc1ccc(Cl)cc1)C(=O)N(C)CCC[C@@]1(c2ccc(F)cc2)OCc2cc(C#N)ccc21	cell-free assay		Ki	37 nM
Cc1ccccc1Cc1ccc2c(c1)CN(C(=O)[C@@H](N)Cc1c(C)cc(O)cc1C)CC2	ligand displacement, radioligand	cell membranes	Ki	1.2 nM
COC(=O)C(c1ccccc1)C1CCCCN1 (stereo not shown)	ligand displacement, radioligand		IC50	6900 nM
COC(=O)/C=C/C(=O)N[C@@H]1CC[C@@]2(O)[C@H]3Cc4ccc(O)c5c4[C@@]2(CCN3CC2CC2)[C@H]1O5	ligand displacement, radioligand	cell membranes	IC50	7.78 nM
COc1ncccc1-c1cnn2ccc(N3CCN(C(=O)OC(C)C)CC3)nc12	cell-free assay		IC50	> 30000 nM
Cc1cc(O)cc(C)c1C[C@H](N)C(=O)N1Cc2ccccc2CC1C(=O)NCC(=O)NC(Cc1ccc(Cl)cc1)C(=O)N(C)CCC[C@@]1(c2ccc(F)cc2)OCc2cc(C#N)ccc21 (stereo in doubt)	cell-free assay		Ki	91 nM
CN[C@]1(c2ccccc2Cl)CCCCC1=O	ligand displacement, radioligand		IC50	13000 nM
C[C@H]1[C@H]2Cc3ccc(O)cc3[C@]1(C)CCN2CC1CC1	cell-free assay		Ki	0.95 nM
COc1ccc(C(=O)Nc2ccccc2CCC2CCCCN2C)cc1 (stereo not shown)	ligand displacement, radioligand		IC50	3600 nM
Cc1cc(O)cc(C)c1C[C@H](N)C(=O)N1CCc2ccc(Cc3cccc([N+](=O)[O-])c3)cc2C1	ligand displacement, radioligand	cell membranes	Ki	2.5 nM
